Reference: ChEMBL document CHEMBL2177098, “Synthesis and evaluation of novel ¹⁸F labeled 2-pyridinylbenzoxazole and 2-pyridinylbenzothiazole derivatives as ligands for positron emission tomography (PET) imaging of β-amyloid plaques” (J Med Chem, 2012)

Columns and labels:
Brain [1] = assay: Drug uptake in ICR mouse brain at 370 kBq/100 ul, iv at 30 mins by gamma-counting analysis; type: ADME, organism-based; conditions: in vivo, 0.5 h
Method in brief: (§1)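 Male ICR mice (5 weeks, about 20 g) got 18F tracer in saline (370 KBq per 100 μL) via tail vein; n = 5 per time point, killed at 2, 10, 30, 60 min. Organs weighed and γ-counted; percent dose per gram wet tissue from comparison with diluted injectate aliquots.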

Brain [2] = assay: Drug uptake in ICR mouse brain at 370 kBq/100 ul, iv at 2 mins by gamma-counting analysis; type: ADME, organism-based; conditions: in vivo; method in brief: as §1
Intestine = assay: Drug uptake in ICR mouse intestine assessed per organ at 370 kBq/100 ul, iv at 2 mins by gamma-counting analysis; type: ADME, organism-based; conditions: in vivo
Method in brief: (§2)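 Male ICR mice (5 weeks, about 20 g) got 18F tracer in saline (370 KBq per 100 μL) via tail vein; n = 5 per time point, killed at 2, 10, 30, 60 min. Organs removed and γ-counted against diluted injectate; expressed as % injected dose per organ.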

Kidney = assay: Drug uptake in ICR mouse kidney at 370 kBq/100 ul, iv at 2 mins by gamma-counting analysis; type: ADME, organism-based; conditions: in vivo; method in brief: as §1
Brain [3] = assay: Ratio of drug uptake in brain at 2 mins to drug uptake in brain at 60 mins in ICR mouse at 370 KBq/100 ul, iv; type: ADME, organism-based; conditions: in vivo
Method in brief: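 Normal male ICR mice (5 weeks, about 20 g) received the ¹⁸F tracer in saline (370 KBq per 100 μL) by tail-vein injection. Groups of n = 5 were killed at 2, 10, 30 and 60 min. Organs were removed, weighed and γ-counted against diluted aliquots of the injectate, giving % dose per gram. Stomach and intestine were expressed per organ. The brain ratio is 2 min/60 min uptake. Values are mean ± SD.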

Bone [4] = assay: Drug uptake in ICR mouse bone at 370 kBq/100 ul, iv at 30 mins by gamma-counting analysis; type: ADME, organism-based, Bone element; conditions: in vivo, 0.5 h; method in brief: as §1
Brain [5] = assay: Drug uptake in ICR mouse brain at 370 kBq/100 ul, iv at 60 mins by gamma-counting analysis; type: ADME, organism-based; conditions: in vivo, 1 h; method in brief: as §1
Heart = assay: Drug uptake in ICR mouse heart at 370 kBq/100 ul, iv at 10 mins by gamma-counting analysis; type: ADME, organism-based; conditions: in vivo; method in brief: as §1
Blood [6] = assay: Drug uptake in ICR mouse blood at 370 kBq/100 ul, iv at 30 mins by gamma-counting analysis; type: ADME, organism-based; conditions: in vivo, 0.5 h; method in brief: as §1
Stomach = assay: Drug uptake in ICR mouse stomach assessed per organ at 370 kBq/100 ul, iv at 30 mins by gamma-counting analysis; type: ADME, organism-based; conditions: in vivo, 0.5 h; method in brief: as §2
Bone [7] = assay: Drug uptake in ICR mouse bone at 370 kBq/100 ul, iv at 10 mins by gamma-counting analysis; type: ADME, organism-based, Bone element; conditions: in vivo; method in brief: as §1
Blood [8] = assay: Drug uptake in ICR mouse blood at 370 kBq/100 ul, iv at 60 mins by gamma-counting analysis; type: ADME, organism-based; conditions: in vivo, 1 h; method in brief: as §1
Brain [9] = assay: Drug uptake in ICR mouse brain at 370 kBq/100 ul, iv at 10 mins by gamma-counting analysis; type: ADME, organism-based; conditions: in vivo; method in brief: as §1
Liver [10] = assay: Drug uptake in ICR mouse liver at 370 kBq/100 ul, iv at 60 mins by gamma-counting analysis; type: ADME, organism-based; conditions: in vivo, 1 h; method in brief: as §1
Liver [11] = assay: Drug uptake in ICR mouse liver at 370 kBq/100 ul, iv at 10 mins by gamma-counting analysis; type: ADME, organism-based; conditions: in vivo; method in brief: as §1

For `CNc1ccc(-c2nc3cc(OCC[18F])ccc3o2)cn1`, the Drug uptake (Brain [1]) was 1.69 % ID/g, the Drug uptake (Brain [2]) was 7.23 % ID/g and the Drug uptake (Intestine) was 9.87 %ID. The Drug uptake (Kidney) was 7.45 % ID/g, the Ratio (Brain [3]) was 4.66 and the Drug uptake (Bone [4]) was 2.34 % ID/g. For the same molecule, the Drug uptake (Brain [5]) was 1.55 % ID/g, the Drug uptake (Heart) was 2.34 % ID/g and the Drug uptake (Blood [6]) was 2.55 % ID/g. The Drug uptake (Stomach) was 3.11 %ID, the Drug uptake (Bone [7]) was 1.11 % ID/g and the Drug uptake (Blood [8]) was 3.2 % ID/g. It also gave a Drug uptake (Brain [9]) of 2.24 % ID/g, a Drug uptake (Liver [10]) of 2.64 % ID/g and a Drug uptake (Liver [11]) of 8.5 % ID/g.
